Source: ChEMBL document CHEMBL1129431, “Derivatives of (R)- and (S)-5-fluoro-8-hydroxy-2-(dipropylamino)tetralin: synthesis and interactions with 5-HT1A receptors” (J Med Chem, 1996)
Several values for one entry are separate records, joined by “and”; a condition that tells them apart may be missing. Identical values can stand only once.

Columns and labels:
[1] = target: T1, 5-hydroxytryptamine receptor 1A (Rattus norvegicus, UniProt P19327); assay: Binding affinity against rat hippocampal 5-hydroxytryptamine 1A (5-HT1A) receptor determined using [3H]8-OH-DPAT as radioligand; format: tissue-based, Hippocampus
T1 sequence (P19327 whole entry): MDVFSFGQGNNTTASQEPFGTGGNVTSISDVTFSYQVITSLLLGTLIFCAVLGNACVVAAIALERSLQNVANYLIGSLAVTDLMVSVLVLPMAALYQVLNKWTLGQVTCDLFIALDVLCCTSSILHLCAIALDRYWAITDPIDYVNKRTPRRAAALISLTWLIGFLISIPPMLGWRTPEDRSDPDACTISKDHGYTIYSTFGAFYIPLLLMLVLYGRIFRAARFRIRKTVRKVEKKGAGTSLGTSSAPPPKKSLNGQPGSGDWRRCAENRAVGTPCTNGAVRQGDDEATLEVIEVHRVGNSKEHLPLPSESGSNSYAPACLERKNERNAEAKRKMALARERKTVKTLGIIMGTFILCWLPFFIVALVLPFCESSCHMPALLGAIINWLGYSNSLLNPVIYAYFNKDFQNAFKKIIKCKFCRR

[2] = target: T2, 5-hydroxytryptamine receptor 1A (Rattus norvegicus) (UniProt P19327); assay: Effect on 5-hydroxytryptamine 1A receptor mediated inhibition of VIP-stimulated cAMP production at dose of 1 uM+ 10 uM 5-HT.; format: functional; conditions: values are per cent of control
T2 sequence (whole entry): T1 sequence (P19327 whole entry)
Outline: (§1)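 GH4ZD10 cells expressing rat 5-HT1A receptors were detached with EBSS plus 1 mM EDTA and resuspended to ~1×10^7 cells/mL in Ham's F10 with 0.01% ascorbic acid and 0.1 mM IBMX. After 1 h preincubation at 37 °C they were diluted to 0.8-1.5×10^6 cells/mL, then incubated 20 min at 37 °C with VIP (39 nM final) plus compound, alone or with 5-HT, in duplicate. The reaction was stopped by boiling. cAMP was measured in triplicate by protein-binding assay and expressed as % of the VIP-stimulated response.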

[3] = target: T2, 5-hydroxytryptamine receptor 1A (Rattus norvegicus); assay: Effect on 5-hydroxytryptamine 1A receptor mediated inhibition of VIP-stimulated cAMP production at dose of 30 uM; format: functional; conditions: values are per cent of control; outline: as §1
[4] = target: T2, 5-hydroxytryptamine receptor 1A (Rattus norvegicus); assay: Effect on 5-hydroxytryptamine 1A receptor mediated inhibition of VIP-stimulated cAMP production at dose of 0.1 uM + 1 uM 5-HT.; format: functional; conditions: values are per cent of control; outline: as §1
[5] = target: T2, 5-hydroxytryptamine receptor 1A (Rattus norvegicus); assay: Effect on 5-hydroxytryptamine 1A receptor mediated inhibition of VIP-stimulated cAMP production at dose of 1 uM; format: functional; conditions: values are per cent of control; outline: as §1
[6] = target: T2, 5-hydroxytryptamine receptor 1A (Rattus norvegicus); assay: Effect against 5-hydroxytryptamine 1A receptor mediated inhibition of VIP-stimulated cAMP production at 0.1 uM dose; format: functional; conditions: values are per cent of control; outline: as §1
[7] = target: T2, 5-hydroxytryptamine receptor 1A (Rattus norvegicus); assay: Effect on 5-hydroxytryptamine 1A receptor mediated inhibition of VIP-stimulated cAMP production at dose of 10 uM; format: functional; conditions: values are per cent of control; outline: as §1
[8] = target: T2, 5-hydroxytryptamine receptor 1A (Rattus norvegicus); assay: Effect on 5-hydroxytryptamine 1A receptor mediated inhibition of VIP-stimulated cAMP production at dose of 1 uM+ 0.1 uM 5-HT.; format: functional; conditions: values are per cent of control
Outline: (§2)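 GH4ZD10 cells expressing rat 5-HT1A receptors, detached with EDTA-supplemented Ca/Mg-free EBSS and resuspended in Ham's F10 with 0.01% ascorbic acid and 0.1 mM IBMX. Preincubated 1 h at 37 °C, then 0.8-1.5×10^6 cells/mL incubated 20 min at 37 °C with VIP (39 nM final) plus compounds. Duplicate samples stopped by boiling. cAMP measured in triplicate by protein-binding assay. Results are given as % of the VIP-stimulated response.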

[9] = target: T2, 5-hydroxytryptamine receptor 1A (Rattus norvegicus); assay: Effect on 5-hydroxytryptamine 1A receptor mediated inhibition of VIP-stimulated cAMP production at dose of 50 uM; format: functional; conditions: values are per cent of control; outline: as §2
[10] = target: T2, 5-hydroxytryptamine receptor 1A (Rattus norvegicus); assay: Effect on 5-hydroxytryptamine 1A receptor mediated inhibition of VIP-stimulated cAMP production at dose of 0.01 uM+ 1 uM 5-HT.; format: functional; conditions: values are per cent of control; outline: as §1
[11] = target: T2, 5-hydroxytryptamine receptor 1A (Rattus norvegicus); assay: Effect on 5-hydroxytryptamine 1A receptor-mediated inhibition of VIP-stimulated cAMP production at dose of 1 uM+ 10 uM 5-HT.; format: functional; conditions: values are per cent of control; outline: as §1
[12] = target: T2, 5-hydroxytryptamine receptor 1A (Rattus norvegicus); assay: Effect on 5-hydroxytryptamine 1A receptor mediated inhibition of VIP-stimulated cAMP production at dose of 0+ 1 uM 5-HT.; format: functional; conditions: values are per cent of control; outline: as §2
[13] = target: T2, 5-hydroxytryptamine receptor 1A (Rattus norvegicus); assay: Effect on 5-hydroxytryptamine 1A receptor mediated inhibition of VIP-stimulated cAMP production at dose of 0.1 uM + 10 uM 5-HT.; format: functional; conditions: values are per cent of control; outline: as §2
[14] = target: T2, 5-hydroxytryptamine receptor 1A (Rattus norvegicus); assay: Effect on 5-hydroxytryptamine 1A receptor mediated inhibition of VIP-stimulated cAMP production at dose of 0.1 uM + 0.1 uM 5-HT.; format: functional; conditions: values are per cent of control; outline: as §2
[15] = target: T2, 5-hydroxytryptamine receptor 1A (Rattus norvegicus); assay: Effect on 5-hydroxytryptamine 1A receptor mediated inhibition of VIP-stimulated cAMP production at dose of 1 uM+ 1 uM 5-HT.; format: functional; conditions: values are per cent of control; outline: as §2
[16] = target: T2, 5-hydroxytryptamine receptor 1A (Rattus norvegicus); assay: (§3) Effect on 5-hydroxytryptamine 1A receptor mediated inhibition of VIP-stimulated cAMP production at dose of 1 uM+ 50 uM 5-HT.; format: functional; conditions: values are per cent of control; outline: as §2
[17] = target: T2, 5-hydroxytryptamine receptor 1A (Rattus norvegicus); assay: Effect on 5-hydroxytryptamine 1A receptor mediated inhibition of VIP-stimulated cAMP production at dose of 0.05 uM; format: functional; conditions: values are per cent of control; outline: as §2
[18] = target: T2, 5-hydroxytryptamine receptor 1A (Rattus norvegicus); conditions: 1 uM
[19] = target: T2, 5-hydroxytryptamine receptor 1A (Rattus norvegicus); assay: as §3; format: functional; conditions: values are per cent of control; outline: as §1; remark: listed apart in the source

SMILES | Ki [1] | response, % of control [4] | response, % of control [5] | response, % of control [6] | response, % of control [7] | other results
CCCN(CCC)[C@@H]1CCc2c(F)ccc(-c3cccs3)c2C1 [listing 1 of 2 here] | 0.035 µM |  |  |  |  | 
CCCN(CCC)[C@H]1CCc2c(F)ccc(OS(=O)(=O)C(F)(F)F)c2C1 [listing 1 of 2 here] | 0.49 µM |  |  |  |  | 
CCCN(CCC)[C@@H]1CCc2c(F)ccc(OS(=O)(=O)C(F)(F)F)c2C1 [listing 1 of 2 here] |  | 60% | 91% | 98% | 61% | response, % of control [2]: 52%; response, % of control [3]: 48%
CCCN(CCC)[C@@H]1CCc2c(F)ccc(OS(=O)(=O)C(F)(F)F)c2C1 [listing 2 of 2 here] | 0.0185 µM |  |  |  |  | 
CCCN(CCCCN1C(=O)CC2(CCCC2)CC1=O)[C@H]1CCc2c(F)ccc(-c3ccco3)c2C1 | 0.0075 µM | 62% |  |  |  | response, % of control [8]: 58% and 66%; response, % of control [2]: 68%
CCCN(CCC)[C@@H]1CCc2cccc(O)c2C1 |  | 43% | 45% | 53% | 47% | 
CCCN(CCC)[C@@H]1CCc2c(F)cccc2C1 [listing 1 of 3 here] |  |  | 85% | 93% and 98% | 81% | response, % of control [9]: 78%; response, % of control [10]: 60%; response, % of control [11]: 58%
CCCN(CCC)[C@H]1CCc2c(F)ccc(-c3ccco3)c2C1 |  | 56% | 98% | 100% | 98% | 
CCCN(CCCCN1C(=O)CC2(CCCC2)CC1=O)[C@@H]1CCc2c(F)ccc(-c3ccco3)c2C1 | 0.0011 µM |  | 60% |  |  | response, % of control [12]: 62%; response, % of control [13]: 54%; response, % of control [14]: 57%; response, % of control [15]: 60%
CCCN(CCC)[C@H]1CCc2cccc(-c3cccs3)c2C1 | 0.0055 µM |  |  |  |  | 
CCCN(CCC)[C@H]1CCc2c(F)cccc2C1 [listing 1 of 2 here] | 0.25 µM |  |  |  |  | 
CCCN(CCCCN1C(=O)CC2(CCCC2)CC1=O)[C@@H]1CCc2c(F)ccc(OC)c2C1 | < 0.0003 µM | 56% | 56% |  |  | response, % of control [9]: 41%; response, % of control [16]: 40%; response, % of control [17]: 62%
CCCN(CCCCN1C(=O)CC2(CCCC2)CC1=O)[C@@H]1CCc2c(F)ccc(C(C)=O)c2C1 | < 0.0003 µM | 61% | 59% |  |  | response, % of control [9]: 48%; response, % of control [16]: 55%; response, % of control [17]: 50%
CCCN(CCC)[C@@H]1CCc2c(F)cccc2C1 [listing 2 of 3 here] | 0.136 µM |  |  |  |  | 
CCCN(CCC)[C@@H]1CCc2cccc(S(=O)(=O)C(F)(F)F)c2C1 | 0.0038 µM |  |  |  |  | 
CCCN(CCC)[C@@H]1CCc2cccc(-c3ccco3)c2C1 | 0.0093 µM |  |  |  |  | 
CCCN(CCC)[C@H]1CCc2c(F)ccc(OS(=O)(=O)C(F)(F)F)c2C1 [listing 2 of 2 here] | 0.49 µM |  |  |  |  | 
CCCN(CCC)[C@@H]1CCc2c(F)cccc2C1 [listing 3 of 3 here] | 0.136 µM |  |  |  |  | 
CCCN(CCC)[C@@H]1CCc2c(F)ccc(-c3cccs3)c2C1 [listing 2 of 2 here] |  | 60% | 93% | 98% | 79% | response, % of control [2]: 58%; response, % of control [3]: 61%
CCCN(CCC)[C@H]1CCc2c(F)ccc(O)c2C1 | 0.0248 µM | 57% |  | 94% | 100% | response, % of control [18]: 100%
CCCN(CCC)[C@H]1CCc2c(F)ccc(C(C)=O)c2C1 |  | 57% | 98% | 90% | 97% | 
CCCN(CCC)[C@H]1CCc2c(F)cccc2C1 [listing 2 of 2 here] |  | 61% | 86% | 85% |  | response, % of control [9]: 86%; response, % of control [19]: 73%
